In experiment [1] the test system is NCI-H1703. Briefly: Induction of apoptosis in human NCI-H1703 cells assessed as cleaved PARP expression level at 0.3 to 10 uM after 72 hrs by Western blot analysis. It counts as functional, cell-based. The procedure, abridged: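 Cells exposed to compound or DMSO for the stated periods, then lysed and immunoblotted for PARP and caspase-3 cleavage, with β-actin as loading control. NCI-H1703 stimulation used PDGF AA at 100 ng/mL.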
For orientation: Immunoblotting shows a protein as a band on a membrane.

The target of experiment [2] is Serine/threonine-protein kinase VRK2 (Homo sapiens) (UniProt Q86Y07). Briefly: Binding affinity to wild-type human partial length VRK2 (M1 to T336 residues) expressed in mammalian expression system assessed as residual binding level at 1 uM by Kinomescan method relative to control.
Experiment [3] addresses Macrophage colony-stimulating factor 1 receptor (Homo sapiens) (UniProt P07333). The experiment is described as follows: Binding affinity to wild-type human partial length autoinhibited CSF1R (Y538 to S939 residues) expressed in mammalian expression system assessed as residual binding level at 1 uM by Kinomescan method relative to control.
Experiment [4] addresses TGF-beta receptor type-2 (Homo sapiens) (UniProt P37173). The experiment is described as follows: Binding affinity to wild-type human partial length TGFBR2 (I218 to K567 residues) expressed in bacterial expression system assessed as residual binding level at 1 uM by Kinomescan method relative to control.
For experiment [5], the target named is Serine/threonine-protein kinase ICK (Homo sapiens) (UniProt Q9UPZ9). Briefly: Binding affinity to wild-type human partial length ICK (M1 to P314 residues) expressed in mammalian expression system assessed as residual binding level at 1 uM by Kinomescan method relative to control.
The target of experiment [6] is Phosphatidylinositol 4,5-bisphosphate 3-kinase catalytic subunit alpha isoform (Homo sapiens) (UniProt P42336). Briefly: Binding affinity to wild-type human partial length PIK3CA (R108 to N1068 residues) expressed in mammalian expression system assessed as residual binding level at 1 uM by Kinomescan method relative to control.
In experiment [7] the target is Cyclin-dependent kinase-like 1 (Homo sapiens) (UniProt Q00532). The experiment is described as follows: Binding affinity to wild-type human full length CDKL1 (M1 to I358 residues) expressed in mammalian expression system assessed as residual binding level at 1 uM by Kinomescan method relative to control. The procedure, abridged: (§1)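 Single-concentration (1 μM) competition-binding screen run by KINOMEscan against a panel of 468 purified kinases and mutants. The read-out is the relative binding activity of the test compound to each kinase.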

Experiment [8] concerns the target Mitogen-activated protein kinase kinase kinase 3 (Homo sapiens) (UniProt Q99759). The experiment is described as follows: Binding affinity to wild-type human partial length MAP3K3 (E320 to Y626 residues) expressed in mammalian expression system assessed as residual binding level at 1 uM by Kinomescan method relative to control.
Experiment [9] has as its target Platelet-derived growth factor receptor alpha (Homo sapiens, UniProt P16234). Briefly: Inhibition of PDGFRalpha in human EOL-1 cells assessed as decrease in STAT3 phosphorylation at Y705 residue up to 300 nM after 2 hrs by Western blot analysis. The class given is cell-based.
For experiment [10], the target named is SNF-related serine/threonine-protein kinase (Homo sapiens) (UniProt Q9NRH2). The experiment is described as follows: Binding affinity to wild-type human partial length SNRK (M1 to E339 residues) expressed in mammalian expression system assessed as residual binding level at 1 uM by Kinomescan method relative to control.
Experiment [11] deals with Protein kinase C epsilon type (Homo sapiens) (UniProt Q02156). The experiment is described as follows: Binding affinity to wild-type human partial length PRKCE (A378 to P737 residues) expressed in mammalian expression system assessed as residual binding level at 1 uM by Kinomescan method relative to control. An outline of the steps:
(§2)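 KINOMEscan competition binding against a panel of 468 purified kinases/mutants, compound tested at 1 μM; readout is relative binding activity versus control.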

Experiment [12] addresses Mitogen-activated protein kinase 1 (Homo sapiens) (UniProt P28482). Briefly: Binding affinity to wild-type human full length ERK2 (M1 to S360 residues) expressed in bacterial expression system assessed as residual binding level at 1 uM by Kinomescan method relative to control. An outline of the steps: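 KINOMEscan competition binding against 468 purified kinases/mutants, test compound at 1 µM; residual binding relative to control.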

The target of experiment [13] is Phosphatidylinositol 5-phosphate 4-kinase type-2 gamma (Homo sapiens) (UniProt Q8TBX8). Briefly: Binding affinity to wild-type human partial length PIP5K2C (M1 to A421 residues) expressed in mammalian expression system assessed as residual binding level at 1 uM by Kinomescan method relative to control. An outline of the steps: as §2
Experiment [14] concerns the target Dual specificity tyrosine-phosphorylation-regulated kinase 2 (Homo sapiens) (UniProt Q92630). Briefly: Binding affinity to wild-type human full length DYRK2 (M1 to S528 residues) expressed in mammalian expression system assessed as residual binding level at 1 uM by Kinomescan method relative to control. An outline of the steps:
as §1

Experiment [15] has as its target NUAK family SNF1-like kinase 1 (Homo sapiens) (UniProt O60285). Briefly: Binding affinity to wild-type human partial length ARK5 (E25 to I332 residues) expressed in bacterial expression system assessed as residual binding level at 1 uM by Kinomescan method relative to control. An outline of the steps: (§3)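 Single-concentration KINOMEscan (DiscoverX) binding screen at 1 μM against a panel of 468 purified kinases and mutants. The read-out is binding relative to control.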

Experiment [16] deals with Mitogen-activated protein kinase kinase kinase 2 (Homo sapiens) (UniProt Q9Y2U5). Briefly: Binding affinity to wild-type human partial length MAP3K2 (S315 to H619 residues) expressed in mammalian expression system assessed as residual binding level at 1 uM by Kinomescan method relative to control.
In experiment [17] the test system is Receptor-type tyrosine-protein kinase FLT3 (Homo sapiens), P36888 [UNDEFINED MUTATION]. The experiment is described as follows: Binding affinity to human partial length FLT3 ITD/D835V double mutant expressed in bacterial expression system assessed as residual binding level at 1 uM by Kinomescan method relative to control. An outline of the steps:
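Kinome-wide single-concentration binding screen (KINOMEscan) at 1 μM against a panel of 468 purified kinases and mutants. Read-out is relative binding of each kinase compared with control. Selectivity across the panel was summarised as an S(10) score.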

Experiment [18] has as its target 5'-AMP-activated protein kinase catalytic subunit alpha-2 (Homo sapiens) (UniProt P54646). The experiment is described as follows: Binding affinity to wild-type human partial length AMPK alpha2 (M1 to E306 residues) expressed in bacterial expression system assessed as residual binding level at 1 uM by Kinomescan method relative to control. An outline of the steps:
as §3

For experiment [19], the target named is SRSF protein kinase 3 (Homo sapiens) (UniProt Q9UPE1). Briefly: Binding affinity to wild-type human partial length SRPK3 (P41 to P567 residues) expressed in bacterial expression system assessed as residual binding level at 1 uM by Kinomescan method relative to control.
Experiment [20] has as its target Ribosomal protein S6 kinase alpha-5 (Homo sapiens) (UniProt O75582). Briefly: Binding affinity to wild-type human partial length N-terminal RPS6KA5 kinase domain 1 expressed in bacterial expression system assessed as residual binding level at 1 uM by Kinomescan method relative to control.
The target in experiment [21] is Cyclin-G-associated kinase (Homo sapiens) (UniProt O14976). The experiment is described as follows: Binding affinity to wild-type human partial length GAK (G13 to Y338 residues) expressed in bacterial expression system assessed as residual binding level at 1 uM by Kinomescan method relative to control. The procedure, abridged:
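Kinome-wide competition binding screen against a panel of 468 purified kinases/mutants, with the test compound at a single concentration of 1 μM. Read-out is the relative binding activity of each kinase in the presence of compound.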

The source made the active and inactive calls. The calls are words filed in the database; no cut-off is given here.

Chain of 5'-AMP-activated protein kinase catalytic subunit alpha-2 (Homo sapiens) (P54646 whole entry, looked up, the tested form may be a part): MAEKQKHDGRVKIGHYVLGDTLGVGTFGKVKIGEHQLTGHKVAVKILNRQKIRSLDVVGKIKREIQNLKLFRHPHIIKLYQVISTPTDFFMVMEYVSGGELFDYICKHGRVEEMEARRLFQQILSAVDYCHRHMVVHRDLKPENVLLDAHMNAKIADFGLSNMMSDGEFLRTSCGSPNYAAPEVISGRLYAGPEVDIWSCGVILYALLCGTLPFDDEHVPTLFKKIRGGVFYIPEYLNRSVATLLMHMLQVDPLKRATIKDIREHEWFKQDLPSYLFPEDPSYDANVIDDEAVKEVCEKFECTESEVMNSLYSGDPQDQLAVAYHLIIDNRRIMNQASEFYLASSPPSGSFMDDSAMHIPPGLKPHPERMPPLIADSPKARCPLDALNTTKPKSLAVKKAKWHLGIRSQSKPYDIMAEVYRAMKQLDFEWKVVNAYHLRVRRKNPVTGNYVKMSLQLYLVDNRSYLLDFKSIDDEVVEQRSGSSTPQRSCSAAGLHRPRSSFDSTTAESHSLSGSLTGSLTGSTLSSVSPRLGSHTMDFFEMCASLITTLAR
Chain of NUAK family SNF1-like kinase 1 (Homo sapiens) (O60285 whole entry, the tested form may be a part): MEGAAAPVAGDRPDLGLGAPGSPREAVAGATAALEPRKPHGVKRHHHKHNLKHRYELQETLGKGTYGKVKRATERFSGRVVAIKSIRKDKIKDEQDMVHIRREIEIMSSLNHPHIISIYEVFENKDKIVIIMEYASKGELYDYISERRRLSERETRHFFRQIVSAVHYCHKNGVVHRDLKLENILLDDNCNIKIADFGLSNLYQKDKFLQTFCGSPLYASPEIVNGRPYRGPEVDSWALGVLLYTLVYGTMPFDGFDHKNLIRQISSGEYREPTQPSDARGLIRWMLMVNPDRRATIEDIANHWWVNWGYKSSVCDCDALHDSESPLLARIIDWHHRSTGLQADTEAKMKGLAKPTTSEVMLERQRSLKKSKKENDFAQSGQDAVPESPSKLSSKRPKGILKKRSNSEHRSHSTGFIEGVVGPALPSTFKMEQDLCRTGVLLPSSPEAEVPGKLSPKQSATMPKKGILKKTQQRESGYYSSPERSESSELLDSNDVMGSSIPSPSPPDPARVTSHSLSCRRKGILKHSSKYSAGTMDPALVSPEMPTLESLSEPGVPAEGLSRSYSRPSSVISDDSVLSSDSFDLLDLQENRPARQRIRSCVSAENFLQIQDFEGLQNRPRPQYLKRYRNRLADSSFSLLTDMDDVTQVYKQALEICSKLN
Chain of SNF-related serine/threonine-protein kinase (Homo sapiens) (Q9NRH2 whole entry, the tested form may be a part): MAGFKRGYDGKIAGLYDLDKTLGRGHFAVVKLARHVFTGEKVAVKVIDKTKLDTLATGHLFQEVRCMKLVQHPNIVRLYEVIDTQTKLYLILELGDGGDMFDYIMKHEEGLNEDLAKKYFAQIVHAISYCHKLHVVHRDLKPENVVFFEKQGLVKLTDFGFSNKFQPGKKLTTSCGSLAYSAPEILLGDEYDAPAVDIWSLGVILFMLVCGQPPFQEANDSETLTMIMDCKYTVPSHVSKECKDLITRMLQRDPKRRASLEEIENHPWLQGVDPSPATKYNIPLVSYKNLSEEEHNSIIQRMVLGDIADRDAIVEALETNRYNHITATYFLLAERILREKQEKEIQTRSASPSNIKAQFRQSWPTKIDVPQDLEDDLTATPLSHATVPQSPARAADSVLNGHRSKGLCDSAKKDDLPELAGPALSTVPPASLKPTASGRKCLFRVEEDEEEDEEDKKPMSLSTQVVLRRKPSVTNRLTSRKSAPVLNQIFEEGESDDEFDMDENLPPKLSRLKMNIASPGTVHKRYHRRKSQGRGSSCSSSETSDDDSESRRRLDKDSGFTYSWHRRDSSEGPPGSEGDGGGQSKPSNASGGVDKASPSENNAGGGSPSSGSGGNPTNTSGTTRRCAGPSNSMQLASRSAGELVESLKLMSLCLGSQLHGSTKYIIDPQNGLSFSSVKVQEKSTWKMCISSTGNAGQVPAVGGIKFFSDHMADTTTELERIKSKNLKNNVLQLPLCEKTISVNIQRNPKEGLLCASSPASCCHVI
Chain of Mitogen-activated protein kinase kinase kinase 3 (Homo sapiens) (Q99759 whole entry, the tested form may be a part): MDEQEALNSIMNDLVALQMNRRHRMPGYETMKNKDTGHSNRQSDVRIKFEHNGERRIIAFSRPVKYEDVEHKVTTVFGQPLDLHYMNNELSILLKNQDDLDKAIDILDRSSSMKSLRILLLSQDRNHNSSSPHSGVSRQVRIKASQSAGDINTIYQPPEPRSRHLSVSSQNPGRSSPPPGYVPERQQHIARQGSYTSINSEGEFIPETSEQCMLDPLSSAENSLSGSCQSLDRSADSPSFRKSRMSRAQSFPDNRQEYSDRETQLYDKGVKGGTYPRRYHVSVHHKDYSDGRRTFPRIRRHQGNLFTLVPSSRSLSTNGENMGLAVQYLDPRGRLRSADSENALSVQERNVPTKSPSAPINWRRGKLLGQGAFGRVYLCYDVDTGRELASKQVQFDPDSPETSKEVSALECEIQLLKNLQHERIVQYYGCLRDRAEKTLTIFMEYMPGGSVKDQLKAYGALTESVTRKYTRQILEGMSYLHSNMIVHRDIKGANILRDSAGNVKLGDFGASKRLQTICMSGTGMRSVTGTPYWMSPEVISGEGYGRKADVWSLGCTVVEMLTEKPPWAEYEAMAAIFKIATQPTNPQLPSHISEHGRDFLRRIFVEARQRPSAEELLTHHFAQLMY
Chain of Cyclin-dependent kinase-like 1 (Homo sapiens) (Q00532 whole entry, the tested form may be a part): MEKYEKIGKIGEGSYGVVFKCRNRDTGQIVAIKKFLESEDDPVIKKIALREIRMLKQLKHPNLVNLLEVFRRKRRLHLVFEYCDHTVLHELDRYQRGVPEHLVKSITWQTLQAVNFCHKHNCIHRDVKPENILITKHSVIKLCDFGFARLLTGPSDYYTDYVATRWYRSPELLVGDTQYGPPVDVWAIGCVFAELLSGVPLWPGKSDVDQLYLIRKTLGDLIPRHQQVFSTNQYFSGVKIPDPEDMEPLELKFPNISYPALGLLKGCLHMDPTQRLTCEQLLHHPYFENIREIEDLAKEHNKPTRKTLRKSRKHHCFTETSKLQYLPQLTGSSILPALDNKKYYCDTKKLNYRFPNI
Chain of Dual specificity tyrosine-phosphorylation-regulated kinase 2 (Homo sapiens) (Q92630 whole entry, the tested form may be a part): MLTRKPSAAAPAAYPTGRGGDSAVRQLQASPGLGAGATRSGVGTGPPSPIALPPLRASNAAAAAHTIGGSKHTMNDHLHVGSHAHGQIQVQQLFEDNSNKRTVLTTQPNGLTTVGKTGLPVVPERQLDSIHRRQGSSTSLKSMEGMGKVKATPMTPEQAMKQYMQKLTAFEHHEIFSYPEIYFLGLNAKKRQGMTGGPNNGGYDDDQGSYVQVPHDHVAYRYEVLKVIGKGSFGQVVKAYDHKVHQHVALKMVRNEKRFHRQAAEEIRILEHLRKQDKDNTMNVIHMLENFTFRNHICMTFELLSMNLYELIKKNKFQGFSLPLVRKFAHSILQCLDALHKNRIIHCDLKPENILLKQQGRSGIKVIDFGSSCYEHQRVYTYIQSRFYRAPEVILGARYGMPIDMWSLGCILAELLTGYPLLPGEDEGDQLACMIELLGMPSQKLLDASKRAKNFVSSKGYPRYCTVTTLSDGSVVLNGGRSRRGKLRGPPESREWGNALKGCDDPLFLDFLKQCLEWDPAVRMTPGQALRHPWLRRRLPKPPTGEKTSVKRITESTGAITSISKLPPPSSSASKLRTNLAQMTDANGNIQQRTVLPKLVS
Chain of Serine/threonine-protein kinase VRK2 (Homo sapiens) (Q86Y07 whole entry, the tested form may be a part): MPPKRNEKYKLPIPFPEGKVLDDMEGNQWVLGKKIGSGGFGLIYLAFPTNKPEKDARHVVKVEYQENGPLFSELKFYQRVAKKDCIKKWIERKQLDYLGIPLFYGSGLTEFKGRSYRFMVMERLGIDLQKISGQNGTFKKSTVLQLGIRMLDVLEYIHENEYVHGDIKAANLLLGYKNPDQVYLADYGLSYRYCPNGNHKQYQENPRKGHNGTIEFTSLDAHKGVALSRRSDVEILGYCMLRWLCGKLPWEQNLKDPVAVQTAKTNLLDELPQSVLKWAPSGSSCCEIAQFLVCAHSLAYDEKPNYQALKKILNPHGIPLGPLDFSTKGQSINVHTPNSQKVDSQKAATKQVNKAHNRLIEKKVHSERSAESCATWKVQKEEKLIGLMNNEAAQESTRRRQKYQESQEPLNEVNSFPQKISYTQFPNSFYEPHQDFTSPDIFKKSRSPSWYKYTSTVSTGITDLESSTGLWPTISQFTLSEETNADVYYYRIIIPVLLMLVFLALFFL
Chain of SRSF protein kinase 3 (Homo sapiens) (Q9UPE1 whole entry, the tested form may be a part): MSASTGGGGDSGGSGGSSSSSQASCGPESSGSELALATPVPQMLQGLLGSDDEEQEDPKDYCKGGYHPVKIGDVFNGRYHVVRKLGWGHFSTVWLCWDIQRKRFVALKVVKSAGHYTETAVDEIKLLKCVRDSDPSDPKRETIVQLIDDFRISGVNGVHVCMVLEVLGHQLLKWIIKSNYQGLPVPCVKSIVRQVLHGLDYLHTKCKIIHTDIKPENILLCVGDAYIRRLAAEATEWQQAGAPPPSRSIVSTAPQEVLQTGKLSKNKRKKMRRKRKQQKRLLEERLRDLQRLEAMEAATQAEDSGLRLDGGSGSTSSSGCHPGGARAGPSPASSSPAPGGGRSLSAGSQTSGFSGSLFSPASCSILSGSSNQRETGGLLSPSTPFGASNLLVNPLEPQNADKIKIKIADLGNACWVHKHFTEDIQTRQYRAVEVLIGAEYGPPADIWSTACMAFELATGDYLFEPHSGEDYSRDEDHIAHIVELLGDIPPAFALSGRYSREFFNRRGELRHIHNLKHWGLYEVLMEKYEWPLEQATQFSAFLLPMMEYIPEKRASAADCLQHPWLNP
Chain of Mitogen-activated protein kinase 1 (Homo sapiens) (P28482 whole entry, the tested form may be a part): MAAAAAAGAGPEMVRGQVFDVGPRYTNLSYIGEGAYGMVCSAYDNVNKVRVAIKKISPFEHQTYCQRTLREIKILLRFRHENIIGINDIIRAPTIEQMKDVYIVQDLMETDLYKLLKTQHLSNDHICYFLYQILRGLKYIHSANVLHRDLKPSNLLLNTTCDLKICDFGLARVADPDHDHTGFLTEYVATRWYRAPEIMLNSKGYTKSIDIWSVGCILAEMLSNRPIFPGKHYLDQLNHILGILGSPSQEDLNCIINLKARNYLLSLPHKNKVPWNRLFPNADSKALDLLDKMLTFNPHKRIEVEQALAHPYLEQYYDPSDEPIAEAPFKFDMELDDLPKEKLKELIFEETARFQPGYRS

As for `Cc1ccc(NC(=O)c2ccc(CN(CCN(C)C)C(=O)c3cccnc3)cc2)cc1Nc1nccc(-c2cccnc2)n1`, the result in experiment [1] was inactive. Moreover, the Activity came to 100% in experiment [2]; 100% in [3]; 100% in experiment [4]; 100% in experiment [5]; 100% in experiment [6]; 85% in experiment [7]. For the same compound, the Activity in experiment [8] turned out to be 86%; in [10], 100%; in experiment [11], 80%; in experiment [12], 83%; in [13] it was 37%; in experiment [14], 100%. The Activity was 93% in experiment [15]; 100% in experiment [16]; 98% in [17]; 100% in experiment [18]; 85% in [19]; 86% in experiment [20]. For the same compound, in experiment [21], the Activity was determined as 82%. Besides, the inhibition entry in experiment [9] is “Active”.

Values taken from ChEMBL document CHEMBL4229344 (Eur J Med Chem, 2018).
